The record followed here is ChEMBL document CHEMBL3351398, “Discovery of a Potent and Selective DGAT1 Inhibitor with a Piperidinyl-oxy-cyclohexanecarboxylic Acid Moiety” (ACS Med Chem Lett, 2014).

The nature of data set [1]: Volume of distribution at steady state in Beagle dog at 1 mg/kg, iv or 4 mg/kg, po. As to conditions: in vivo, read-out: Vdss. The class given is ADME, organism-based, Canis lupus familiaris. A digest of the protocol: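 Beagle dogs were dosed 1 mg/kg iv as a solution in 30% captisol (pH 8) and 4 mg/kg po in methylcellulose. Pharmacokinetic parameters were derived from these dosings.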

A short description of data set [2]: Drug level in skin of C57BL/6 mouse at 10 mg/kg, po after 24 hrs. Conditions: read-out: Drug uptake. Type of data set: ADME, organism-based, Zone of skin. Further details: dose 10 mg/kg, route oral. The method, boiled down: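 Tissue distribution in C57BL/6 mice. A single oral dose of 10 mg/kg was given as a solution in EtOH/PEG400/water (10:50:40). Parent and its cis isomer were both measured, in μM, in plasma, liver, small intestine, adipose fat and skin at 3 h and 24 h.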

As to `O=C(O)[C@H]1CC[C@H](OC2CCN(c3ccc(-c4nc5cc(C(F)(F)F)ccc5[nH]4)cn3)CC2)CC1`, the Vd in data set [1] turned out to be 4.54 L/kg. Also, the concentration at 24 h in data set [2] turned out to be 0.167 µM.
